# Compound activity from PubChem BioAssay.
# In the library only some 2.3% were active in any assay of this set; here they are far more common.
# TRPC4 PAM – TRPC4 (mouse) allosteric potentiation; Q9QUQ5; HEK293 TRPC4beta/mu-opioid, DAMGO EC20, Fluo-4 Ca2+ flux; active compounds read high; B-score at 10 µM; 310,000 compounds, 0.42% hits;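 active means B-score of calcium response area above 5 SD of library B-scores, with initial fluorescence ratio within 5 SD of library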;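 further: B-score of integrated fluorescence ratio over time as area under calcium response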
# TRPC6 inhibitor – inhibitors of mouse TRPC6 channel | Q61143 | HEK293-TRPC6, membrane potential dye, ACh-evoked depolarization; active compounds read low | B-score at 10 µM | 310,000 compounds, 1.1% hits;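 active means B-score under library mean minus 3 SD, initial fluorescence not abnormally high, positive integrated signal ratio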;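 further: B-score derived from integrated fluorescence ratio over the kinetic read; more negative B-score means stronger inhibition of depolarization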
# TRPC4 act – activators of mouse TRPC4 channel; B-score at 10 µM; HEK293 TRPC4beta/mu-opioid, Fluo4 calcium fluorescence; active compounds read high; 310,000 compounds, 0.49% hits; Q9QUQ5;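 active means B-score above 5 SD of library B-scores, and initial fluorescence ratio not above library mean plus 5 SD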;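 further: positive B-score marks a calcium rise read as TRPC4 activation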
#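 Assay system – TRPC4beta and mu-opioid receptor HEK293 stable cells · Measured by – Fluo4 fluorescence, kinetic · Schedule – dye loading 45 min room temperature, 110 s kinetic read · Read-out – B-scored integrated calcium fluorescence ratio · Controls – buffer and maximal DAMGO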
# TRPC4 inh – inhibitors of mouse TRPC4 channel; Q9QUQ5; HEK293 TRPC4beta/mu-opioid, DAMGO-evoked Fluo4 calcium flux; active compounds read low; B-score at 10 µM; 300,000 compounds, 0.39% hits; AID 2247;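 active means B-score over 3 SD under the library average, no early fluorescence shift, positive overall ratio signal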
#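 Assay system – HEK293 line stably carrying TRPC4beta and mu-opioid receptor · Doses – single dose · Detection – Fluo4 calcium-dye fluorescence, kinetic read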
# TRPC6 activator – mouse TRPC6 channel activation | Q61143 | HEK293-TRPC6 membrane potential dye fluorescence; active compounds read high | B-score at 10 µM | 310,000 compounds, 0.13% hits | AID 2550;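 active means B-score of the integrated fluorescence ratio above library mean plus 3 SD, and starting fluorescence ratio within library mean plus 5 SD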;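 further: higher score means more depolarization so channel activation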
# Starred values were filed as active, the others as inactive; i = inactive.
SMILES,TRPC4 PAM,TRPC6 inhibitor,TRPC4 act,TRPC4 inh,TRPC6 activator
CCn1c(=O)c2sccc2n2c(CCCC(=O)NC3CCN(Cc4ccccc4)CC3)nnc12,14*,i,i,i,i
O=S(=O)(c1ccsc1)N1CC=C(c2ccccc2)CC1,i,i,i,i,i
Cc1ccc(C2(O)CN(c3ccccc3)C3=[N+]2CCS3)cc1 (stereo not drawn),i,i,43*,-7*,i
CCCn1c(SC(C)C(=O)N2CCOCC2)nc2ccc(Br)cc2c1=O (stereo not drawn),i,i,i,i,i
Cc1cc(OCc2cc(C(=O)NCC3(C)COC3)no2)cc(C)c1Cl,i,i,i,-6*,i
O=C(COC(=O)[C@@H]1CCCN1C(=O)c1cccs1)Nc1ccc(F)cc1[N+](=O)[O-],i,i,i,i,i
Cc1ccc2[nH]c(C(=O)O)c(-c3ccccc3)c2c1,i,i,i,i,i
CC(C)(C)NC(=O)C(=O)NN=C1CCCCCCCCCCC1,i,i,i,i,i
Cc1ccc(CN2CCN(/N=C/C=C/c3ccccc3[N+](=O)[O-])CC2)cc1,14*,i,i,i,i
COc1ccc(C2=NCCc3cc(OC)c(OC)cc32)cc1,i,i,i,i,i
O=C(CCc1nnc(COc2ccccc2)o1)NCc1ccccc1C(F)(F)F,i,i,i,i,i
N=c1c(C(=O)NC2CCCCC2)cc2c(=O)n3ccccc3nc2n1Cc1ccco1,i,i,i,i,i
CC(C)(C)OC(=O)N1CCC(c2c(C(=O)N3CCN(C(=O)c4ccco4)CC3)cnn2-c2ccc(F)cc2)CC1,i,i,i,i,i
CN(C)C(CNC(=O)c1cc2ccccc2oc1=O)c1ccccc1 (stereo not drawn),i,i,87*,-6*,i
CCCN(CCC)CCCNC(=O)c1cc2cc3ccc(Cl)cc3nc2o1,i,i,53*,i,i
COC(=O)c1ccc(COC(=O)c2ccc(SC)cc2OC)cc1,i,i,i,i,i
O=C1CC(NS(=O)(=O)c2cccs2)CN1c1ccccc1 (stereo not drawn),18*,i,i,i,i
Cc1cc(Nc2ccccc2)nc(NCc2ccccc2)n1,i,i,i,-6*,i
Cc1cccc(CN(C)CCc2ccccn2)c1,i,i,i,i,i
CCN1CCN(c2ccc(S(=O)(=O)N3CCCCC3)cc2NC(=O)c2cccc(F)c2)CC1,17*,i,i,i,i
CCNC(=S)N1CCC(C(O)(c2ccccc2)c2ccccc2)CC1,i,i,100*,-6*,i
O=C(Nc1ccccc1N1CCCC1)c1cc2ccccc2o1,i,i,i,i,i
COc1cc2c(cc1OC)C1(NCC2)C(=O)Nc2ccccc21 (stereo not drawn),i,i,i,i,i
CC(OC(=O)c1ccc(NC(=O)CC#N)cc1)C(=O)NC(=O)NC1CCCCC1 (stereo not drawn),i,i,i,i,i
COc1ccc(-c2cc(C(=O)N3CCN(c4cccc(C)c4C)CC3)c3ccccc3n2)cc1OC,i,i,i,i,i
Cc1nc(S/C(=C/c2ccc(-c3cc(Cl)ccc3C)o2)C(=O)O)n[nH]1,i,i,i,-6*,i
CC(=O)c1ccc(C(=O)N(CCN(C)C)c2nc3c(Cl)cccc3s2)cc1,i,i,i,i,i
CCn1c(-c2cc(-c3ccc(C)c(C)c3)nc3ccccc23)n[nH]c1=S,i,i,i,i,i
Cc1ccc(-n2c3nc(=O)[nH]c(=O)c-3cc3cc([N+](=O)[O-])ccc32)cc1C,10*,i,i,i,i
O=C(NC(=S)NNC(=O)c1cccs1)c1ccc(Br)o1,i,i,180*,i,i
